SIAE inh = human SIAE inhibitors, primary screen, biochemical, fluorescence polarization, FP-Rh probe, 1536-well HTS. Sialate O-acetylesterase (Homo sapiens), Q9HAT2. SIAE FP-Rh probe binding. inhibition, % at 9.66 µM. 370,000 tested, 0.69% active. AID 1053197, 2014;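 active = inhibition above a cutoff: mean of compounds within the control limits plus 3 SD of those, cut at about 17% in these data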;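 note: 0% = plate median of compound wells and 100% = probe without SIAE protein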
TDP2 inh = human TDP2 enzyme inhibitors, primary screen, biochemical, epi absorbance, recombinant enzyme; Tyrosyl-DNA phosphodiesterase 2 (Homo sapiens), O95551; T5PNP hydrolysis, p-nitrophenol absorbance 415 nm; inhibition, % at 12.8 µM; 370,000 tested, 0.34% active; AID 720702, 2013;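 active = inhibition above the mean of all tested compounds plus 3 SD, set per campaign, cut at about 25% in these data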;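 note: 0% = DMSO with enzyme and 100% = buffer with substrate but no TDP2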
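Assay system: recombinant human TDP2 / Reagent: T5PNP substrate at 5 mM, a TopII-DNA adduct mimic / Measured by: epi absorbance from released p-nitrophenol / Evaluation: % inhibition relative to enzyme-containing and enzyme-free wells / Control set: enzyme-free and DMSO wells / Replicates: each compound tested once, singlicate / Schedule: enzyme reaction with compound for 2 h at 37 °C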
PRMT1 FP inh = PRMT1 methyltransferase inhibitors, primary screen, biochemical, fluorescence polarization. recombinant PRMT1, activity-based probe fluorescence polarization. inhibition, % at 2.79 µM. 370,000 tested, 1.3% active. AID 652257, 2013;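 active = inhibition above about 21% made by adding two undisclosed values, limit read from the data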
Target sequence (Q99873 whole entry, looked up): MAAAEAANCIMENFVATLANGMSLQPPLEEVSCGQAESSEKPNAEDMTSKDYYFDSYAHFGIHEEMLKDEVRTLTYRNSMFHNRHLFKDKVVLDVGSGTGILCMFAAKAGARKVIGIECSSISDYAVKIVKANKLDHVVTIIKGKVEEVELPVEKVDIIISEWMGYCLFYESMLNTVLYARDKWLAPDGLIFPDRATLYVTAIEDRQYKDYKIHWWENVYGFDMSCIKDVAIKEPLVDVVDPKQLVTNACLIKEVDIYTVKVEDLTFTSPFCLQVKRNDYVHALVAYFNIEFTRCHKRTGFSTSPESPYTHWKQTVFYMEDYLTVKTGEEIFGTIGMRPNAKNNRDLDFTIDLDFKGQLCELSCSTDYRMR
LEDGF integ inh = blockers of LEDGF/p75-dependent integrase strand transfer – biochemical, TR-FRET, high throughput, primary screen; HIV-1 integrase (with human LEDGF/p75); TR-FRET IN-LEDGF/p75 DNA integration, Eu/Cy5; inhibition, % at 3.7 µM; 370,000 tested, 0.64% active;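 active = inhibition above the screen-wide mean plus 3 SD, cut at about 13% in these data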;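 note: signal is the Cy5 over europium emission ratio at 671 and 618 nm; 0% = plate median of compound wells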
MBD2 inh = inhibitors of MBD2 binding to methylated DNA, primary screen, biochemical, TR-FRET, DNA-binding domain, human. Methyl-CpG-binding domain protein 2 (Homo sapiens), Q9UBB5. MBD2 binding to methylated oligonucleotide. inhibition, % at 4.4 µM. 370,000 tested, 0.31% active. AID 686964, 2013; in the data active = inhibition above about 13%
UHRF1 binding = UHRF1 methylated DNA binding inhibitors, primary screen, counter-screen for MBD2 inhibitor project, biochemical, TR-FRET, human UHRF1, single concentration | E3 ubiquitin-protein ligase UHRF1 (Homo sapiens), Q96T88 | UHRF1 binding to methylated oligo | AID 687016, 2013 | 370,000 tested, 0.75% active | inhibition, % at 4.4 µM; in the data active = inhibition above about 21%;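 note: UHRF1 SRA domain binding a hemimethylated CpG hairpin DNA probe; 0% = median of test compound wells and 100% = reference inhibitor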
IN multimer act = HIV-1 IN multimer formation enhancers, counter-screen for LEDGF/p75 integration inhibitor project, biochemical, TR-FRET. shares compounds with LEDGF integ inh. TR-FRET HIV-1 integrase multimerization. activation, % at 7.7 µM. 2,000 tested, 17% active. AID 1053131, 2014; in the data active = activation above about 8.9%
TRFRET interf = TR-FRET optical interference artefacts, confirmation, artefact control for LEDGF/p75-dependent integration inhibitor project, biochemical, HIV-1 IN multimerization. inhibition, % at 7.7 µM. shares compounds with LEDGF integ inh. 2,000 tested, under 10 active. TR-FRET optical interference counterscreen;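 active = inhibition above the mean over all tested compounds plus 3 SD, which no compound reached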;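 note: 0% = integrase with antibodies and DMSO and 100% = antibodies without integrase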
LEDGF integ conf = inhibitors of HIV-1 IN-LEDGF/p75 DNA integration, confirmation, biochemical, TR-FRET; TR-FRET LEDGF/p75-dependent HIV-1 integration; shares compounds with LEDGF integ inh; 2,000 tested, 36% active; inhibition, % at 3.7 µM; in the data active = inhibition above about 14%
Active calls of the source: *; x = no result given; ! = not active in a repeat. Compounds with a hit are over-represented: about 3.3% of the library has one in this group of screens.

SMILES	SIAE inh	TDP2 inh	PRMT1 FP inh	LEDGF integ inh	MBD2 inh	UHRF1 binding	IN multimer act	TRFRET interf	LEDGF integ conf
Cc1ccc(S(=O)(=O)NCC(=O)N2CCN(c3ccccn3)CC2)s1	3.8	13.1	5.0	-6.4	3.3	1.5	x	x	x
O=C(Nc1nc(-c2ccccc2)c(-c2ccccc2)o1)c1ccc(F)cc1	-9.3	-2.0	-1.8	26.0*	0.3	1.1	-0.1	0.4	18.4*
O=C(O)c1ccc(NC2OC[C@@H](O)[C@H](O)[C@H]2O)cc1 (stereo partly drawn)	-1.5	6.7	4.8	18.1*	4.2	52.3*	0.1	-0.5	-1.6
O=P(O)(O)COc1ccccc1P(=O)(c1ccccc1)c1ccccc1	0.3	7.0	0.6	19.0*	-2.6	-0.3	-2.5	12.6	0.1
Cc1occc1-c1nnc(SCC(=O)Nc2ccc3ncccc3c2)n1-c1ccccc1	-4.9	3.7	6.7	-0.8	-0.2	-2.1	x	x	x
CCOc1cc(CNc2ccc(N3CCCCC3)cc2)cc(Br)c1OCC(=O)NC(C)(C)C	16.8	11.6	8.4	14.9*	-4.6	-6.2	2.0	-10.2	1.9
O=C(NCc1ccc(Cl)cc1)C1C2C=CC3(CN(Cc4ccccc4)C(=O)C13)O2 (stereo not drawn)	-2.5	-4.5	0.2	3.9	-0.8	3.7	x	x	x
CC(C)c1ccccc1NC(=O)CN1C(=O)c2ccccc2C1=O	-3.3	-8.0	3.1	73.0*	-4.8	0.6	-1.8	9.1	1.6
CCCN(CCC)C(=S)NC(=O)c1ccc(-c2ccccc2)cc1	2.6	-2.0	0.4	25.8*	1.6	0.2	1.5	-7.5	34.9*
CCOC(=O)C1=C(C)NC(=O)CC1c1cc2c(cc1[N+](=O)[O-])OCO2 (stereo not drawn)	14.5	-1.6	11.6	22.1*	-3.1	1.3	1.5	-7.5	2.2
COCC1=C(C(=O)OC(C)OC(=O)OC(C)C)N2C(=O)[C@@H](NC(=O)/C(=N\OC)c3csc(N)n3)[C@H]2SC1 (stereo partly drawn)	-1.3	5.0	-3.0	6.1	-7.1	-7.0	x	x	x
CN(Cc1ccccc1)C(=O)c1nc[nH]c1C(=O)N(C)Cc1ccccc1	-2.5	2.6	-0.5	16.6*	2.4	0.8	0.4	-2.0	6.7
CC1(C)Oc2cc(N)c([N+](=O)[O-])cc2O1	6.3	5.2	14.6	45.2*	-8.9	22.8*	0.3	-1.4	-5.5
CC(=O)c1c(C(C)=O)c(C)n(Cc2ccccc2)c1C	-4.5	-0.1	-1.6	1.5	1.7	-1.9	x	x	x
O=C(O)c1cccc(Cl)n1	1.0	3.9	-4.0	82.8*	-4.5	-0.2	1.6	-8.1	-4.5
Nc1nc(SCC(=O)N2N=C3/C(=C/c4ccco4)CCCC3C2c2ccco2)n[nH]1 (stereo not drawn)	-6.0	9.1	2.6	17.6*	0.9	-3.3	0.8	-3.8	6.3
CC1=CC(C)(C)N2C(=O)C(=O)c3cc(OC(=O)c4ccco4)cc1c32	6.2	11.0	2.4	1.5	-12.8	-7.1	x	x	x
CC1(C)C=C2C(N(CC3CC3)C(=N)N2C(=O)OCc2ccccc2)n2c(=O)n(-c3ccccc3)c(=O)n21 (stereo not drawn)	5.9	-6.8	-1.7	0.6	-0.5	3.4	x	x	x
N#Cc1ccc(/C=C2\CC3(OC(=O)c4ccco4)CCCN2C3)cc1 (stereo not drawn)	-1.4	-1.5	-0.5	-2.1	0.7	-1.3	x	x	x
COc1ccc(CS(=O)(=O)CC(C)(O)c2ccc(Cl)cc2)cc1 (stereo not drawn)	12.2	10.3	-3.8	14.2*	-4.6	-2.8	0.5	-1.6	0.1
c1cn2cc(-c3ccc(CN4CCOCC4)cc3)ccc2n1	4.2	1.9	1.6	88.9*	-3.9	-0.2	1.2	-4.3	-1.4
C[C@@H]1O[C@@H](Oc2c(-c3ccc(O)c(O)c3)oc3cc(O)cc(O)c3c2=O)[C@H](O)[C@H](O)[C@H]1O	1.2	-8.5	10.4	21.0*!	-0.3	3.7	16.1*	-80.9	58.0*
Nc1c(-c2ccccc2)nc2ncccn12	1.7	-1.1	0.8	-2.9	-2.3	-1.9	x	x	x
COc1ccccc1S(=O)(=O)N(C)C[C@H]1OCc2cnnn2CCCC(=O)N([C@@H](C)CO)C[C@@H]1C	-1.7	11.0	1.6	53.2*	-0.6	-2.0	0.0	-0.1	-16.6
CCN(CC)c1ccc(N=Cc2ccc([N+](=O)[O-])o2)cc1	7.4	-2.1	40.8*	41.4*	10.0	24.9*	7.1	-35.8	17.9*
SMILES	SIAE inh	TDP2 inh	PRMT1 FP inh	LEDGF integ inh	MBD2 inh	UHRF1 binding	IN multimer act	TRFRET interf	LEDGF integ conf
CCCCC(=O)Nc1cc(C)c(NC(=O)c2ccco2)cn1	0.0	-7.0	0.3	26.7*	4.4	-0.3	0.6	-2.8	0.3
O=C(N[C@@H](Cc1ccccc1)C(=O)NCP(=O)(O)OC(Cc1ccccc1)C(=O)O)OCc1ccccc1 (stereo partly drawn)	1.5	5.6	5.1	1.3	-3.8	1.1	x	x	x
O=C(NCCOc1ccccc1)C(=O)c1c[nH]c2ccccc12	-14.8	-8.8	2.7	30.4*	-1.1	-0.5	3.3	-12.0	-5.4
c1ccc(-n2c(-c3ccncc3)nnc2-c2ccco2)cc1	5.3	8.6	-1.6	66.8*	-6.3	2.1	-2.1	10.8	-4.4
CCN(CC)c1ccc(NC(=O)c2cc3c(C)nn(-c4ccccc4)c3s2)cc1	-8.1	-7.3	1.6	-1.6	-7.5	-4.6	x	x	x
O=C(Nc1ccc(Cl)cc1Cl)c1ccc2c(c1)OCCO2	-0.5	-6.0	-1.0	1.2	2.7	4.9	x	x	x
C/C=C(/C)C(=O)Nc1cccc(C2=NOC3(C2)C[C@@H](C(N)=O)N(C(=O)[C@H]2CCC(=O)N2)C3)c1 (stereo partly drawn)	-2.0	6.4	0.1	1.5	2.3	-0.1	x	x	x
